Columns and labels:
[1] = test system: Plasmodium falciparum; assay: Antimalarial activity against Plasmodium falciparum 3D7 incubated for 72 hrs by LDH assay; assay type: functional, organism-based; conditions: 3D7, 72 h
Procedure, shortened: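 Asexual blood-stage P. falciparum 3D7 parasites were cultured with compound for 72 h, and viability was read by lactate dehydrogenase (LDH) activity.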

[2] = test system: HepG2; assay: Cytotoxicity against human HePG2 cells assessed as growth inhibition after 48 hrs by Cell Titer-Glo assay; assay type: cell-based; conditions: HepG2, 48 h
[3] = Intrinsic clearance in mouse liver microsomes at 1 uM in presence of NADPH measured up to 60 mins by LC-MS analysis; assay type: ADME, Microsome; conditions: read-out: CLH

Compound | EC50 [1] [µM] | microsomal CLint at 1 µM [3] [µL/min/mg] | EC50 [2] [µM]
CC(C(=O)N1CCCC1)N1CCN(S(=O)(=O)c2ccc(C(C)(C)C)cc2)[C@H](C)C1 (stereo not given in full) | > 10 |  | 
CC(C(=O)N1CCCC1)N1CCN(S(=O)(=O)c2ccc(CC(F)(F)F)cc2)CC1 (stereo not given) | > 10 |  | 
CC(C(=O)N1CCc2cccnc2C1)N1CCN(S(=O)(=O)c2ccc(C(C)(C)C)cc2)CC1 (stereo not given) | 1.9 |  | > 40
CC(C(=O)N(C)c1ccccc1)N1CCN(S(=O)(=O)c2ccc(C(C)(C)C)cc2)CC1 (stereo not given) | > 10 |  | 
CC(C)(C)c1ccc(S(=O)(=O)N2CCN(C(Cc3ccccc3)C(=O)N3CCCC3)CC2)cc1 (stereo not given) | > 10 |  | 
CC(C(=O)N1CCCC1)N1CCN(S(=O)(=O)c2ccc(C3CCCC3)cc2)CC1 (stereo not given) | > 10 |  | 
CC(C(=O)N1CCc2ncccc2C1)N1CCN(S(=O)(=O)c2ccc(C(C)(C)C)cc2)CC1 (stereo not given) | 2.6 |  | > 40
CC(C(=O)N1CCCC1)N1CCN(S(=O)(=O)c2ccc(C3(C(F)(F)F)CC3)cc2)CC1 (stereo not given) | > 10 |  | 
CC(C(=O)N(C)CCc1ccccc1)N1CCN(S(=O)(=O)c2ccc(C(C)(C)C)cc2)CC1 (stereo not given) | 2.1 |  | 17
CC(C(=O)N1CCCC1)N1CC2(C1)CN(S(=O)(=O)c1ccc(C(C)(C)C)cc1)C2 (stereo not given) | > 10 |  | 
CC(C(=O)N1CCc2ccccc2C1C)N1CCN(S(=O)(=O)c2ccc(C(C)(C)C)cc2)CC1 (stereo not given) | 1.2 |  | 28
CC(C(=O)N(C)Cc1ccccc1)N1CCN(S(=O)(=O)c2ccc(C(C)(C)C)cc2)CC1 (stereo not given) | 1.2 |  | > 40
CC(C(=O)N1CCCC1)N1C[C@@H]2C[C@H]1CN2S(=O)(=O)c1ccc(C(C)(C)C)cc1 (mixture of isomers) | > 10 |  | > 40
CC(C(=O)N1CCc2ccccc2C12CCCC2)N1CCN(S(=O)(=O)c2ccc(C(C)(C)C)cc2)CC1 (stereo not given) | 0.81 |  | > 40
CCC1(CC)c2ccccc2CCN1C(=O)C(C)N1CCN(S(=O)(=O)c2ccc(C(C)(C)C)cc2)CC1 (stereo not given) | 1.2 |  | > 40
CC(C)(C)c1ccc(S(=O)(=O)N2CCN(C(C(=O)N3CCCC3)c3ccccc3)CC2)cc1 (stereo not given) | 5.1 |  | > 40
CC(C(=O)N1C2CCCC1CC2)N1CCN(S(=O)(=O)c2ccc(C(C)(C)C)cc2)CC1 (stereo not given) | 0.92 |  | > 40
CC(C)(C)c1ccc(S(=O)(=O)N2CCN(CC(=O)N3CCCC3)CC2)cc1 | > 10 |  | 
CC(C(=O)N1CCCC1)N1CCN(S(=O)(=O)c2ccc(S(F)(F)(F)(F)F)cc2)CC1 (stereo not given) | > 10 |  | 
CN(C(=O)N1CCCC1)C1CCN(S(=O)(=O)c2ccc(C(C)(C)C)cc2)CC1 | > 10 |  | 
CC(C(=O)N1CCCC1)N1CCN(S(=O)(=O)c2ccc(-c3ccccc3)cc2)CC1 (stereo not given) | > 10 |  | 
CC(C(=O)N1CCCC1)N1CCN(S(=O)(=O)c2ccc(C(C)(C)C)cc2)CC1=O (stereo not given) | > 10 |  | 
CC(C(=O)N1CCCC1)C1CCN(S(=O)(=O)c2ccc(C(C)(C)C)cc2)CC1 (stereo not given) | > 10 | 532 | > 40

Continued, in another order:

EC50 [1] [µM] | microsomal CLint at 1 µM [3] [µL/min/mg] | Compound | EC50 [2] [µM]
0.65 |  | CC(C(=O)N1CCCCCC1)N1CCN(S(=O)(=O)c2ccc(C(C)(C)C)cc2)CC1 (stereo not given) | > 40
6.1 |  | CC(C(=O)N1CCN(C)CC1)N1CCN(S(=O)(=O)c2ccc(C(C)(C)C)cc2)CC1 (stereo not given) | > 40
4.3 |  | CC(C(=O)N1CCC(C)(C)CC1)N1CCN(S(=O)(=O)c2ccc(C(C)(C)C)cc2)CC1 (stereo not given) | > 40
0.49 | > 866 | C[C@@H](C(=O)N1CCCC1)N1CCN(S(=O)(=O)c2ccc([Si](C)(C)C)cc2)CC1 | > 40
> 10 |  | CC(C(=O)N1CCCC1)N1CCN(S(=O)(=O)c2ccccc2)CC1 (stereo not given) | 
8.4 |  | CC(C(=O)N1CCCC1)N1CCN(S(=O)(=O)c2cccc(C(C)(C)C)c2)CC1 (stereo not given) | > 40
> 10 |  | CC(C(=O)N1CCCC1)N1CCN(S(=O)(=O)c2ccc(OC(F)(F)F)cc2)CC1 (stereo not given) | 
9.1 |  | CCC(C)c1ccc(S(=O)(=O)N2CCN(C(C)C(=O)N3CCCC3)CC2)cc1 (stereo not given) | > 40
> 10 |  | CC(C(=O)N1CCCC1)N1CCN(S(=O)(=O)c2ccc(C(C)(C)CO)cc2)CC1 (stereo not given) | > 40
> 10 |  | CCCC(C(=O)N1CCCC1)N1CCN(S(=O)(=O)c2ccc(C(C)(C)C)cc2)CC1 (stereo not given) | 
4.4 |  | CC(C(=O)N1CCOCC1)N1CCN(S(=O)(=O)c2ccc(C(C)(C)C)cc2)CC1 (stereo not given) | > 40

— ChEMBL document CHEMBL4732224, “Structure activity refinement of phenylsulfonyl piperazines as antimalarials that block erythrocytic invasion” (Eur J Med Chem, 2021)
